# What was measured:
# Candida albicans = test: In vitro antifungal activity against Candida albicans; format: functional
# In short: (§1)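 Fungal growth-inhibition screen (Godefroi method) against dermatophytes, yeasts, moulds and other fungi. The value is the lowest concentration (µg/mL) giving total inhibition of growth, tested up to 100 µg/mL.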
# Trichophyton benhamiae = test: In vitro antifungal activity against Trichophyton mentagrophytes; format: functional, Arthroderma benhamiae; in short: as §1
# Phialophora verrucosa = test: In vitro antifungal activity against Phialophora verrucosa; format: functional; in short: as §1
# [1] = In vitro antifungal activity against Mucor sp; format: functional; in short: as §1
# Cryptococcus neoformans = test: In vitro antifungal activity against Cryptococcus neoformans; format: functional; in short: as §1
# Trichophyton rubrum = test: In vitro antifungal activity against Trichophyton rubrum; format: functional; in short: as §1
# [2] = In vivo activity against vaginal candidoses in rats, measured as the ratio of animals cured/animals infected (C/I) at dose 2.5 mg/kg; C/I = 1/2; format: functional
# Saprolegnia = test: In vitro antifungal activity against Saprolegnia sp; format: functional; in short: as §1
# [3] = In vivo activity against microsporosis guinea pig, measured as the ratio of animals cured/animals infected (C/I) at dose 10 mg/kg; C/I = 1/4; format: functional
# Microsporum canis = test: In vitro antifungal activity against Microsporum canis; format: functional; in short: as §1
# Candida tropicalis = test: In vitro antifungal activity against Candida tropicalis; format: functional; in short: as §1
# Sporothrix schenckii = test: In vitro antifungal activity against Sporothrix schenck ii; format: functional; in short: as §1
# Aspergillus fumigatus = test: In vitro antifungal activity against Aspergillus fumigatus; format: functional; in short: as §1
# [4] = In vivo activity against vaginal candidoses in rats, measured as the ratio of animals cured/animals infected (C/I) at dose 2.5 mg/kg; 0/2; format: functional
# [5] = In vivo activity against microsporosis guinea pig, measured as the ratio of animals cured/animals infected (C/I) at dose 20 mg/kg; 0/2; format: functional
# [6] = In vivo activity against vaginal candidoses in rats, measured as the ratio of animals cured/animals infected (C/I) at dose 10 mg/kg; 1/2; format: functional
# [7] = In vivo activity against microsporosis guinea pig, measured as the ratio of animals cured/animals infected (C/I) at dose 20 mg/kg; C/I = 0/2; format: functional
# [8] = In vivo activity against vaginal candidoses in rats, measured as the ratio of animals cured/animals infected (C/I) at dose 10 mg/kg; C/I = 1/2; format: functional
# [9] = In vivo activity against microsporosis guinea pig, measured as the ratio of animals cured/animals infected (C/I) at dose 10 mg/kg; C/I = 2/2; format: functional
# [10] = In vivo activity against microsporosis guinea pig, measured as the ratio of animals cured/animals infected (C/I) at dose 2.5 mg/kg; C/I = 0/2; format: functional
# [11] = In vivo activity against vaginal candidoses in rats, measured as the ratio of animals cured/animals infected (C/I) at dose 2.5 mg/kg; C/I = 2/4; format: functional
# [12] = In vivo activity against vaginal candidoses in rats, measured as the ratio of animals cured/animals infected (C/I) at dose 0.63 mg/kg; C/I = 1/6; format: functional
# [13] = In vivo activity against microsporosis guinea pig, measured as the ratio of animals cured/animals infected (C/I) at dose 10 mg/kg; C/I = 0/4; format: functional
# [14] = In vivo activity against vaginal candidoses in rats, measured as the ratio of animals cured/animals infected (C/I) at dose 2.5 mg/kg; C/I = 9/10; format: functional
# [15] = In vivo activity against vaginal candidoses in rats, measured as the ratio of animals cured/animals infected (C/I) at dose 1.25 mg/kg; C/I = 1/4; format: functional
# [16] = In vivo activity against vaginal candidoses in rats, measured as the ratio of animals cured/animals infected (C/I) at dose 0.63 mg/kg; C/I = 0/2; format: functional
# [17] = In vivo activity against vaginal candidoses in rats, measured as the ratio of animals cured/animals infected (C/I) at dose 2.5 mg/kg; C/I = 2/2; format: functional
# [18] = In vivo activity against microsporosis guinea pig, measured as the ratio of animals cured/animals infected (C/I) at dose 1.25 mg/kg; C/I = 0/2; format: functional
# [19] = In vivo activity against vaginal candidoses in rats, measured as the ratio of animals cured/animals infected (C/I) at dose 1.25 mg/kg; C/I = 1/6; format: functional
# [20] = In vivo activity against vaginal candidoses in rats, measured as the ratio of animals cured/animals infected (C/I) at dose 2.5 mg/kg; C/I = 4/8; format: functional
# [21] = In vivo activity against microsporosis guinea pig, measured as the ratio of animals cured/animals infected (C/I) at dose 10 mg/kg; C/I = 4/6; format: functional
# [22] = In vivo activity against microsporosis guinea pig, measured as the ratio of animals cured/animals infected (C/I) at dose 2.5 mg/kg; C/I = 0/6; format: functional
# [23] = In vivo activity against vaginal candidoses in rats, measured as the ratio of animals cured/animals infected (C/I) at dose 0.63 mg/kg; C/I = 0/4; format: functional
# [24] = In vivo activity against vaginal candidoses in rats, measured as the ratio of animals cured/animals infected (C/I) at dose 0.63 mg/kg; C/I = 2/12; format: functional
# [25] = In vivo activity against microsporosis guinea pig, measured as the ratio of animals cured/animals infected (C/I) at dose 1.25 mg/kg; C/I = 2/6; format: functional
# [26] = In vivo activity against microsporosis guinea pig, measured as the ratio of animals cured/animals infected (C/I) at dose 2.5 mg/kg; C/I = 7/12; format: functional
# [27] = In vivo activity against vaginal candidoses in rats, measured as the ratio of animals cured/animals infected (C/I) at dose 10 mg/kg; C/I = 5/6; format: functional
# Rattus norvegicus = test: In vivo activity against vaginal candidoses in rats, measured as the ratio of animals cured/animals infected (C/I) at dose 1.25 mg/kg; C/I = 12/22; format: functional
# [28] = In vivo activity against vaginal candidoses in rats, measured as the ratio of animals cured/animals infected (C/I) at dose 2.5 mg/kg; C/I = 20/24; format: functional
# [29] = In vivo activity against microsporosis guinea pig, measured as the ratio of animals cured/animals infected (C/I) at dose 10 mg/kg; C/I = 6/6; format: functional
# [30] = In vivo activity against microsporosis guinea pig, measured as the ratio of animals cured/animals infected (C/I) at dose 1.25 mg/kg; C/I = 3/6; format: functional
# [31] = In vivo activity against vaginal candidoses in rats, measured as the ratio of animals cured/animals infected (C/I) at dose 1.25 mg/kg; C/I = 7/10; format: functional
# [32] = In vivo activity against vaginal candidoses in rats, measured as the ratio of animals cured/animals infected (C/I) at dose 0.63 mg/kg; C/I = 4/10; format: functional
# [33] = In vivo activity against vaginal candidoses in rats, measured as the ratio of animals cured/animals infected (C/I) at dose 2.5 mg/kg; C/I = 7/10; format: functional
# [34] = In vivo activity against microsporosis guinea pig, measured as the ratio of animals cured/animals infected (C/I) at dose 2.5 mg/kg; C/I = 5/8; format: functional
Compound,Inhibition (Candida albicans) [µg/mL],Inhibition (Trichophyton benhamiae) [µg/mL],Inhibition (Phialophora verrucosa) [µg/mL],Inhibition [1] [µg/mL],Inhibition (Cryptococcus neoformans) [µg/mL],Inhibition (Trichophyton rubrum) [µg/mL],Inhibition (Saprolegnia) [µg/mL],Inhibition (Microsporum canis) [µg/mL],Inhibition (Candida tropicalis) [µg/mL],Inhibition (Sporothrix schenckii) [µg/mL],Inhibition (Aspergillus fumigatus) [µg/mL],C/I ratio [9],also measured
CCCn1nc(CC)n(-c2ccc(N3CCN(c4ccc(OC[C@@H]5COC(Cn6ccnc6)(c6ccc(Cl)cc6Cl)O5)cc4)CC3)cc2)c1=O (some centres not stated),100,10,>100,>100,>100,100,>100,>100,10,>100,>100,–,C/I ratio [2]: 1; C/I ratio [3]: 1
CC(=O)N1CCN(c2ccc(OC[C@@H]3COC(Cn4cncn4)(c4ccc(Cl)cc4Cl)O3)cc2)CC1 (some centres not stated),–,–,–,–,–,–,–,100,–,–,–,–,C/I ratio [4]: 0; C/I ratio [5]: 0; C/I ratio [6]: 1
Cc1nn(C)c(=O)n1-c1ccc(N2CCN(c3ccc(OC[C@@H]4COC(Cn5cncn5)(c5ccc(Cl)cc5Cl)O4)cc3)CC2)cc1 (some centres not stated),>100,>100,>100,>100,>100,>100,>100,>100,>100,>100,>100,–,C/I ratio [7]: 0; C/I ratio [2]: 1; C/I ratio [8]: 1
Cc1nn(CC(C)C)c(=O)n1-c1ccc(N2CCN(c3ccc(OC[C@@H]4COC(Cn5ccnc5)(c5ccc(Cl)cc5Cl)O4)cc3)CC2)cc1 (some centres not stated),>100,100,>100,>100,100,100,>100,>100,100,>100,>100,2,C/I ratio [10]: 0; C/I ratio [11]: 0.5
CCn1nc(C)n(-c2ccc(N3CCN(c4ccc(OC[C@@H]5COC(Cn6cncn6)(c6ccc(Cl)cc6Cl)O5)cc4)CC3)cc2)c1=O (some centres not stated),>100,>100,>100,>100,>100,>100,>100,>100,>100,>100,>100,–,C/I ratio [12]: 1; C/I ratio [13]: 0; C/I ratio [14]: 9; C/I ratio [15]: 1
CCC(C)n1nc(C)n(-c2ccc(N3CCN(c4ccc(OC[C@@H]5COC(Cn6cncn6)(c6ccc(Cl)cc6Cl)O5)cc4)CC3)cc2)c1=O (some centres not stated),10,100,>100,>100,>100,>100,>100,>100,>100,>100,>100,2,C/I ratio [10]: 0; C/I ratio [16]: 0; C/I ratio [17]: 1
CCCCn1nc(C)n(-c2ccc(N3CCN(c4ccc(OC[C@@H]5COC(Cn6ccnc6)(c6ccc(Cl)cc6Cl)O5)cc4)CC3)cc2)c1=O (some centres not stated),100,10,>100,>100,100,10,>100,>100,1,>100,>100,–,C/I ratio [18]: 0; C/I ratio [19]: 1; C/I ratio [20]: 0.5; C/I ratio [21]: 0.667; C/I ratio [22]: 0; C/I ratio [23]: 0
CC(C)n1ncn(-c2ccc(N3CCN(c4ccc(OC[C@@H]5COC(Cn6cncn6)(c6ccc(Cl)cc6Cl)O5)cc4)CC3)cc2)c1=O (some centres not stated),>100,100,>100,>100,>100,>100,>100,>100,>100,>100,>100,–,C/I ratio [24]: 0.167; C/I ratio [25]: 2; C/I ratio [26]: 0.583 (not active); C/I ratio [27]: 0.833; C/I ratio (Rattus norvegicus): 0.545; C/I ratio [28]: 0.833; C/I ratio [29]: 1
CC(C)Cn1ncn(-c2ccc(N3CCN(c4ccc(OC[C@@H]5COC(Cn6cncn6)(c6ccc(Cl)cc6Cl)O5)cc4)CC3)cc2)c1=O (some centres not stated),100,10,>100,>100,100,10,>100,>100,10,>100,>100,2,C/I ratio [30]: 0.5; C/I ratio [31]: 0.7; C/I ratio [32]: 0.4; C/I ratio [33]: 0.7; C/I ratio [34]: 0.625
